Values after ≈ are worked out from the molar mass of the structure shown.
Assays:
[1] = tested on: Entamoeba histolytica; test: Antiprotozoal activity measured as the conc for >95% inhibition of Entamoeba histolytica; assay type: functional, organism-based
Outline: (§1)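 E. histolytica (J 190) grown 48 h at 37 °C in modified Boeck Drbohlav medium, pooled; 0.6 × 10^6 organisms inoculated into 10 mL medium with drug at 32 to 0.06 µg/mL, incubated 48 h.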

[2] = tested on: Tritrichomonas suis; test: Antiprotozoal activity measured as the conc for >95% inhibition of Trichomonas foetus; assay type: functional, organism-based
Outline: (§2)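 Protozoa grown 48 h (T. vaginalis in TYM 721, T. foetus in TYM 359, E. histolytica J 190 in modified Boeck Drbohlav medium, 37 °C) and pooled; 0.6 × 10^6 organisms into 10-mL tubes with drug 32 to 0.06 µg/mL, 48 h; inhibition scored microscopically against untreated controls as 100, >95, 95-25 or <25%.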

[3] = tested on: Trichomonas vaginalis; test: Antiprotozoal activity measured as the conc for 95-[…]% inhibition of Trichomonas vaginalis; assay type: functional, organism-based
[4] = tested on: Trichomonas vaginalis; test: Antiprotozoal activity measured as the conc for 100% inhibition of Trichomonas vaginalis; assay type: functional, organism-based; outline: as §2
[5] = tested on: Tritrichomonas suis; test: Antiprotozoal activity measured as the conc for 95-[…]% inhibition of Trichomonas foetus; assay type: functional, organism-based
[6] = tested on: Trichomonas vaginalis; test: Antiprotozoal activity measured as the conc for >95% inhibition of Trichomonas vaginalis; assay type: functional, organism-based; outline: as §2
[7] = tested on: Tritrichomonas suis; test: Antiprotozoal activity measured as the conc for <[…]% inhibition of Trichomonas foetus; assay type: functional, organism-based
[8] = tested on: Tritrichomonas suis; test: Antiprotozoal activity measured as the conc for 100% inhibition of Trichomonas foetus; assay type: functional, organism-based; outline: as §2
[9] = tested on: Candida albicans; test: Antifungal activity against Candida albicans, activity expressed as […] inhibitory zone (mm, diameter); QA is questionable activity; assay type: functional, organism-based
Outline: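 Agar diffusion on Sabouraud's dextrose agar seeded with 24-h yeast culture at 1:100 in agar; paper disks loaded with 0.05 mg drug (stock 1 mg/mL in Me2SO-EtOH 1:9). Incubated at 37 °C for 48 h; inhibition zone diameter measured in mm.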

[10] = tested on: Entamoeba histolytica; test: Antiprotozoal activity measured as the conc for 100% inhibition of Entamoeba histolytica; assay type: functional, organism-based; outline: as §1
[11] = tested on: Cutibacterium acnes; test: Antibacterial activity against Propionibacterium acnes, activity expressed as inhibitory zone (mm, diameter); assay type: functional
Outline: (§3)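 Agar diffusion: disks loaded with 0.05 mg drug (stock 1 mg/mL in Me2SO-EtOH 1:9) on brain-heart infusion agar seeded 1:100 with 48-h anaerobe culture grown in thioglycolate broth; incubated anaerobically at 37 °C for 24 h; zone diameter measured in mm.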

[12] = tested on: Candida albicans; test: Antifungal activity against Candida albicans, activity expressed as […] inhibitory zone (mm, diameter); assay type: functional
Outline: (§4)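 Yeast grown in Sabouraud's dextrose broth, 24-h culture seeded 1:100 into agar; paper disks carrying 0.05 mg drug (from 1 mg/mL stock in Me2SO-EtOH 1:9); 37 °C, read after 48 h as zone diameter (mm).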

[13] = tested on: Epidermophyton floccosum; test: Antifungal activity against Epidermophyton floccosum, activity expressed as inhibitory zone (mm, diameter); assay type: functional
Outline: (§5)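 Dermatophytes grown in Sabouraud's dextrose broth, 4-5 day cultures seeded 1:100 into agar; disks with 0.05 mg drug (1 mg/mL stock, Me2SO-EtOH 1:9); grown and tested at 28 °C, zone diameter (mm) read after 48 h.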

[14] = tested on: Candida albicans; test: Antifungal activity against Candida albicans, activity expressed as minimum inhibitory concentration (ug/mL); assay type: functional
Outline: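 Tube dilution in Sabouraud's dextrose broth (ca. 3 mL/tube) at 37 °C; inoculum from 24-h yeast culture, 1:1000 in saline. Drug dissolved in Me2SO-EtOH (1:9), stock 3.2 mg/mL; twofold serial dilutions 32 to 0.06 µg/mL. Read after 48 h; MIC = lowest concentration with no visible growth.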

[15] = tested on: Trichomonas vaginalis; test: Antiprotozoal activity measured as the conc for <[…]% inhibition of Trichomonas vaginalis; assay type: functional, organism-based
[16] = tested on: Saccharomyces cerevisiae; test: Antifungal activity against Saccharomyces cerevisiae, activity expressed as minimum inhibitory concentration (ug/mL).; assay type: functional
[17] = tested on: Trichophyton benhamiae; test: Antifungal activity against Trichophyton mentagrophytes, activity expressed as minimum inhibitory concentration (ug/mL).; assay type: functional, Arthroderma benhamiae
[18] = tested on: Entamoeba histolytica; test: Antiprotozoal activity measured as the conc for <[…]% inhibition of Entamoeba histolytica; assay type: functional, organism-based
[19] = tested on: Trichophyton benhamiae; test: Antifungal activity against Trichophyton mentagrophytes, activity expressed as inhibitory zone (mm, diameter); assay type: functional, Arthroderma benhamiae; outline: as §5
[20] = tested on: Clostridium novyi; test: Antibacterial activity against Clostridium novyi, activity expressed as inhibitory zone (mm, diameter); assay type: functional; outline: as §3
[21] = tested on: Saccharomyces cerevisiae; test: Antifungal activity against Saccharomyces cerevisiae, activity expressed as inhibitory zone (mm, diameter); assay type: functional; outline: as §4
[22] = tested on: Actinomyces israelii; test: Antibacterial activity against Actinomyces israelii, activity expressed as inhibitory zone (mm, diameter); assay type: functional; outline: as §3
[23] = tested on: Streptococcus pyogenes; test: Antibacterial activity against Streptococcus pyogenes C, activity expressed as inhibitory zone (mm, diameter); assay type: functional; outline: as §3
[24] = tested on: Bacteroides fragilis; test: Antibacterial activity against Bacteroides fragilis, activity expressed as […] inhibitory zone (mm, diameter); assay type: functional
Outline: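 Agar diffusion vs B. fragilis grown in thioglycolate broth: 0.05 mg drug per paper disk (stock 1 mg/mL, Me2SO-EtOH 1:9), brain-heart infusion agar seeded with 48-h culture at 1:100, anaerobic 37 °C, 24 h; zone diameter in mm.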

[25] = tested on: Epidermophyton floccosum; test: Antifungal activity against Epidermophyton floccosum, activity expressed as minimum inhibitory concentration (ug/mL); assay type: functional
[26] = tested on: Entamoeba histolytica; test: Antiprotozoal activity measured as the conc for 95-[…]% inhibition of Entamoeba histolytica; assay type: functional, organism-based
[27] = tested on: Entamoeba histolytica; test: Antiprotozoal activity measured as the conc for >95% inhibition of Entamoeba histolytica,; assay type: functional, organism-based; outline: as §2
[28] = tested on: Entamoeba histolytica; test: Antiprotozoal activity measured as the conc for 100% inhibition of Entamoeba histolytica,; assay type: functional, organism-based; outline: as §2
[29] = tested on: Entamoeba histolytica; test: Antiprotozoal activity measured as the conc for <[…]% inhibition of Entamoeba histolytica,; assay type: functional, organism-based
[30] = Candida albicans, read-out: MIC
[31] = Saccharomyces cerevisiae, read-out: MIC
[32] = Trichophyton benhamiae, read-out: MIC
[33] = Epidermophyton floccosum, read-out: MIC

Row | SMILES | Concentration [1] [µg/mL] | Concentration [2] [µg/mL] | Concentration [3] [µg/mL] | Concentration [4] [µg/mL] | Concentration [5] [µg/mL] | Concentration [6] [µg/mL] | Concentration [7] [µg/mL] | Inhibitory zone [11] [mm] | Inhibitory zone [12] [mm] | Inhibitory zone [13] [mm] | MIC [14, 30] [µg/mL] | MIC [16, 31] [µg/mL] | MIC [17, 32] [µg/mL] | Inhibitory zone [19] [mm] | Inhibitory zone [20] [mm] | Inhibitory zone [21] [mm] | Inhibitory zone [22] [mm] | Inhibitory zone [23] [mm] | Inhibitory zone [24] [mm] | MIC [25, 33] [µg/mL] | further results
1 | COc1ccc(C[C@H]2NC[C@H](O)[C@H]2OC(C)=O)cc1 | 1 | 1 | 0.25 | 2 | 0.5 | 0.5 | 0.25 | – | – | – | – | – | – | – | – | – | – | – | – | – | Concentration [8]: 4 µg/mL; Inhibitory zone [9]: Questionable activity; Concentration [10]: 2 µg/mL
2 | COc1cccc(C[C@H]2NC[C@H](O)[C@H]2OC(C)=O)c1 | 16 | 16 | 8 | 32 | – | 16 | 8 | 12 | 0 | 8 | > 32 | 8 (≈ 30.2 µM) | > 32 | 10 | 15 | 0 | 10 | 0 | 10 | > 32 | Concentration [15]: 4 µg/mL; Concentration [18]: 8 µg/mL; Concentration [10]: 32 µg/mL
3 | COc1ccc(C(c2ccccc2)[C@H]2NC[C@H](O)[C@H]2OC(C)=O)cc1 (some centres not stated) | – | – | 32 | – | 32 | – | 16 | 18 | 0 | 10 | > 32 | > 32 | > 32 | 0 | 20 | 0 | 10 | 13 | 0 | > 32 | Concentration [15]: 16 µg/mL; Concentration [18]: 32 µg/mL
4 | CC(=O)O[C@@H]1[C@@H](O)CN[C@@H]1Cc1ccc(C)cc1 | 2 | 4 | 2 | 8 | 1 | 4 | 0.5 | 0 | 0 | 8 | 8 (≈ 32.1 µM) | 1 (≈ 4.01 µM) | 4 (≈ 16 µM) | 10 | 0 | 0 | 0 | 0 | 0 | 16 (≈ 64.2 µM) | Concentration [8]: 16 µg/mL; Concentration [26]: 1 µg/mL; Concentration [10]: 4 µg/mL
5 | COc1ccc(C[C@H]2NC[C@H](O)[C@H]2OC(C)=O)cc1 (racemic) [ANISOMYCIN] | – | – | – | – | – | – | – | 0 | 0 | 8 | 8 (≈ 30.2 µM) | 0.5 (≈ 1.88 µM) | 4 (≈ 15.1 µM) | 10 | 0 | 10 | 0 | 0 | 0 | 32 (≈ 121 µM) | –
6 | Clc1ccccc1C(c1ccccc1)(c1ccccc1)n1ccnc1 [CLOTRIMAZOLE] | – | – | 8 | 32 | – | – | – | – | – | – | – | – | – | – | – | – | – | – | – | – | Concentration [27]: 16 µg/mL; Concentration [28]: 32 µg/mL; MIC [14]: 4 µg/mL (≈ 11.6 µM); Concentration [15]: 4 µg/mL; MIC [16]: 0.06 µg/mL (≈ 0.174 µM); MIC [17]: 0.06 µg/mL (≈ 0.174 µM); Concentration [29]: 4 µg/mL; MIC [25]: 0.06 µg/mL (≈ 0.174 µM); Concentration [26]: 8 µg/mL
